Data set [1] concerns Trypanosoma brucei. As to the kind of experiment: Antitrypanosomal activity against Trypanosoma brucei 427 bloodstream forms assessed as inhibition of parasite growth incubated for 48 hrs by hemocytometry. In kind it is functional, organism-based.
A further data set deals with Trypanosoma cruzi. As to the kind of experiment: Antitrypanosomal activity against Trypanosoma cruzi CL Brener clone epimastigotes assessed as inhibition of parasite growth incubated for 5 days by hemocytometry. Particulars: 120 h.
Another data set deals with L6. As to the kind of experiment: Cytotoxicity against rat L6 cells after 6 days using alamar blue staining based fluorescence assay. In kind it is cell-based. To be noted: L6, 144 h. The essentials: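 Rat skeletal muscle L6 cells seeded at 1 × 10⁴ ml⁻¹ in medium containing graded compound concentrations and held 6 days at 37 °C. Alamar Blue then added, with fluorescence read after a further 8 h.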

The nature of data set [2]: Selectivity index, ratio of IC50 for rat L6 cells to IC50 for Trypanosoma brucei bloodstream forms. In kind it is toxicity, cell-based. To be noted: read-out: Ratio IC50.
Data set [3] deals with Trypanosoma brucei. In words: Antitrypanosomal activity against Trypanosoma brucei bloodstream form assessed as inhibition parasite growth.
In data set [4] the test system is Trypanosoma brucei. As to the kind of experiment: Antitrypanosomal activity against Trypanosoma brucei bloodstream forms assessed as inhibition parasite growth at 5 ug/ml. In kind it is functional.
The test system of data set [5] is Trypanosoma brucei. In words: Antitrypanosomal activity against Trypanosoma brucei relative to amantadine. In kind it is functional.
For data set [6], the system named is Trypanosoma brucei. As to the kind of experiment: Antitrypanosomal activity against Trypanosoma brucei relative to rimantadine. It is filed as functional.

Calls of active or inactive are those of the source. The rule behind the calls is not given here.

In the case of `O=C(CN1C(=O)[C@H](Cc2ccccc2)NC2(C1=O)C1CC3CC(C1)CC2C3)NO` (stereo partly specified) [listing 1 of 2 here], in the data set on Trypanosoma brucei [1], the IC50 was 42 nM and the IC90 worked out at 80 nM.

For `C[C@@H]1NC2(C(=O)N(CC(=O)NO)C1=O)C1CC3CC(C1)CC2C3` (stereo partly specified) [listing 1 of 2 here], in the data set on Trypanosoma brucei [1], the IC50 amounted to 405 nM and the IC90 stood at 909 nM.

With `CN1CC(=O)N(CC(=O)NO)C(=O)C12CCCCCCC2` [listing 1 of 2 here], in the data set with Trypanosoma brucei [1] (Trypanosoma brucei, 427, 48 h), the IC50 came out at 158 nM and the IC90 is 300 nM.

With `CN1CC(=O)N(CC(=O)NO)C(=O)C12C1CC3CC(C1)CC2C3` (stereo unspecified) [listing 1 of 2 here], in the data set on Trypanosoma brucei [1], the IC50 was 340 nM and the IC90 came out at 622 nM.

For the compound `CN1CC(=O)N(CC(=O)NO)C(=O)C12CCCCCC2` [listing 1 of 2 here], in the data set with Trypanosoma brucei [1], the IC50 was determined as 311 nM and the IC90 is 717 nM.

`O=C(CN1C(=O)CNC2(CCCCCCC2)C1=O)NO` [listing 1 of 2 here]: in the data set on Trypanosoma brucei [1], the IC50 came out at 266 nM and the IC90 was 495 nM.

Turning to `O=C(CN1C(=O)[C@H](Cc2ccccc2)NC2(CCCCCCC2)C1=O)NO` [listing 1 of 2 here], in the data set on Trypanosoma brucei [1], the IC50 came out at 25 nM and the IC90 was 35 nM.

As to `CN1CC(=O)N(CC(=O)NO)C(=O)C12C1CC3CC(C1)CC2C3` (stereo unspecified) [listing 2 of 2 here], the IC50 in the data set on Trypanosoma cruzi came out at 3620 nM; in the data set with L6, 40400 nM; with Trypanosoma brucei [1] (Trypanosoma brucei, 427, 48 h), 193 nM. Further, the IC90 in the data set with Trypanosoma cruzi came out at 5990 nM; with Trypanosoma brucei [1] (Trypanosoma brucei, 427, 48 h), 328 nM. The selectivity ratio in data set [2] stood at 210.

`O=C(CN1C(=O)[C@@H](Cc2ccccc2)NC2(C1=O)C1CC3CC(C1)CC2C3)NO` (stereo partly specified) [listing 1 of 2 here]: the IC50 was 11600 nM with L6; 9.1 nM in the data set with Trypanosoma brucei [1] (Trypanosoma brucei, 427, 48 h); 106 nM in the data set on Trypanosoma brucei [3]. The selectivity ratio in data set [2] worked out at 1300.

Consider `CN1CC(=O)NC(=O)C12C1CC3CC(C1)CC2C3` (stereo unspecified), for which, in the data set with Trypanosoma brucei [4] (read-out: GI), the inhibition of growth at 5 µg/mL turned out to be 40%.

As for `CN1CC(=O)N(CC(=O)NO)C(=O)C12CCCCCC2` [listing 2 of 2 here], in the data set on Trypanosoma brucei [1] (Trypanosoma brucei, 427, 48 h), the IC50 was found to be 285 nM and the IC90 was 673 nM.

As for `O=C(CN1C(=O)[C@H](Cc2ccccc2)NC2(CCCCCCC2)C1=O)NO` [listing 2 of 2 here], in the data set on L6, half-maximal inhibition (IC50) was put at 93800 nM. In the data set on Trypanosoma brucei [1] (Trypanosoma brucei, 427, 48 h), the IC50 came to 29 nM and the IC90 came to 39 nM. Further, in data set [2], the selectivity ratio was 3200.

Consider `C[C@@H]1NC2(CCCCCCC2)C(=O)N(CC(=O)NO)C1=O` [listing 1 of 2 here], for which, in the data set with Trypanosoma brucei [1] (Trypanosoma brucei, 427, 48 h), the IC50 worked out at 125 nM and the IC90 is 270 nM.

`O=C1ON=C2C3CC4CC(C3)CC12C4`: the figures for the “Ratio IC50” value in the data set on Trypanosoma brucei [5] and in the data set with Trypanosoma brucei [6] were 45 and 3, respectively.

Regarding `C[C@@H]1NC2(C(=O)N(CC(=O)NO)C1=O)C1CC3CC(C1)CC2C3` (stereo partly specified) [listing 2 of 2 here], in the data set on Trypanosoma brucei [1], the IC50 came to 134 nM and the IC90 is 276 nM.

As to `O=C(CN1C(=O)CNC2(CCCCCCC2)C1=O)NO` [listing 2 of 2 here], in the data set on Trypanosoma brucei [1] (Trypanosoma brucei, 427, 48 h), the IC50 worked out at 300 nM and the 90% effect concentration (IC90) stood at 635 nM.

For the compound `O=C(CN1C(=O)C(Cc2ccccc2)NC2(C1=O)C1CC3CC(C1)CC2C3)NO` (racemic; form 1), the IC50 was determined as 23700 nM in the data set on L6; 17 nM in the data set with Trypanosoma brucei [1] (Trypanosoma brucei, 427, 48 h); 285 nM with Trypanosoma brucei [3]. For the same compound, the IC90 in the data set with Trypanosoma brucei [1] (Trypanosoma brucei, 427, 48 h) was 26 nM. The selectivity ratio in data set [2] was 1400.

For `O=C(CN1C(=O)[C@@H](Cc2ccccc2)NC2(C1=O)C1CC3CC(C1)CC2C3)NO` (stereo partly specified) [listing 2 of 2 here], in the data set with Trypanosoma brucei [1], the IC90 was determined as 14 nM.

As to `O=C(CN1C(=O)CNC2(C1=O)C1CC3CC(C1)CC2C3)NO` (stereo unspecified) [listing 1 of 2 here], in the data set on Trypanosoma brucei [1], the IC50 was determined as 79 nM and the IC90 is 148 nM.

Turning to `CN1CC(=O)N(CC(=O)NO)C(=O)C12CCCCCCC2` [listing 2 of 2 here], in the data set with Trypanosoma brucei [1], the IC50 amounted to 162 nM and the IC90 was determined as 327 nM.

As to `C[C@@H]1NC2(CCCCCCC2)C(=O)N(CC(=O)NO)C1=O` [listing 2 of 2 here], in the data set on Trypanosoma brucei [1], the IC50 turned out to be 134 nM and the IC90 turned out to be 259 nM.

Turning to `O=C(CN1C(=O)CNC2(CCCCCC2)C1=O)NO` [listing 1 of 2 here], in the data set on Trypanosoma brucei [1], the IC50 amounted to 1150 nM and the IC90 turned out to be 1710 nM.

On to `O=C(CN1C(=O)CNC2(CCCCCC2)C1=O)NO` [listing 2 of 2 here], for which, in the data set with Trypanosoma brucei [1] (Trypanosoma brucei, 427, 48 h), the IC50 is 1870 nM and the IC90 came to 2530 nM.

In the case of `O=C(CN1C(=O)[C@H](Cc2ccccc2)NC2(C1=O)C1CC3CC(C1)CC2C3)NO` (stereo partly specified) [listing 2 of 2 here], the IC50 in the data set with Trypanosoma cruzi turned out to be 210 nM; with L6 it was 10400 nM; in the data set on Trypanosoma brucei [1], 6.8 nM; in the data set with Trypanosoma brucei [3], 332 nM. Moreover, the concentration for an effect of 90% (IC90) came to 360 nM in the data set with Trypanosoma cruzi and 11.5 nM in the data set on Trypanosoma brucei [1]. Besides, the selectivity ratio in data set [2] came to 1500.

Turning to `O=C(CN1C(=O)CNC2(C1=O)C1CC3CC(C1)CC2C3)NO` (stereo unspecified) [listing 2 of 2 here], the IC50 in the data set on Trypanosoma cruzi was 5510 nM; in the data set on L6, over 325000 nM; with Trypanosoma brucei [1] (Trypanosoma brucei, 427, 48 h) it was 90 nM. Moreover, the IC90 in the data set with Trypanosoma cruzi stood at 11100 nM; in the data set on Trypanosoma brucei [1] (Trypanosoma brucei, 427, 48 h), 155 nM. Besides, in data set [2], the selectivity ratio was over 3600.

As for `O=C(CN1C(=O)C(Cc2ccccc2)NC2(C1=O)C1CC3CC(C1)CC2C3)NO` (racemic; form 2), in the data set on Trypanosoma brucei [1], the IC50 was 18 nM and the IC90 turned out to be 24 nM.

For `O=C1CNC2(C(=O)N1)C1CC3CC(C1)CC2C3` (stereo unspecified), the “growth inhibition (GI)” value in the data set with Trypanosoma brucei [4] was “inactive”.

(Values after ChEMBL document CHEMBL1800014, “Novel lipophilic acetohydroxamic acid derivatives based on conformationally constrained spiro carbocyclic 2,6-diketopiperazine scaffolds with potent trypanocidal activity” (J Med Chem, 2011).)
